Test results: article PMC4059944 (Nature, 2014)
Where “and” joins values, the source holds several entries; their conditions need not be identical. Equal values may be shown once. Ends that are not written are not given here.

How the values were obtained:
Ctf4CTD = test: Analytical gel filtration of Ctf4CTD - GINS; format: binding, yeast (S. cerevisiae); conditions: Superdex S200, 20 mM HEPES pH 7.2, 140 mM KCl, full-length or N-terminally truncated Sld5
[1] = biological target: T1, Ctf4 N-terminal deletion (Ctf4CTD, aa 461-927) (S. cerevisiae, UniProt Q01454 461-927); test: negative-stain single-particle electron microscopy
T1 sequence: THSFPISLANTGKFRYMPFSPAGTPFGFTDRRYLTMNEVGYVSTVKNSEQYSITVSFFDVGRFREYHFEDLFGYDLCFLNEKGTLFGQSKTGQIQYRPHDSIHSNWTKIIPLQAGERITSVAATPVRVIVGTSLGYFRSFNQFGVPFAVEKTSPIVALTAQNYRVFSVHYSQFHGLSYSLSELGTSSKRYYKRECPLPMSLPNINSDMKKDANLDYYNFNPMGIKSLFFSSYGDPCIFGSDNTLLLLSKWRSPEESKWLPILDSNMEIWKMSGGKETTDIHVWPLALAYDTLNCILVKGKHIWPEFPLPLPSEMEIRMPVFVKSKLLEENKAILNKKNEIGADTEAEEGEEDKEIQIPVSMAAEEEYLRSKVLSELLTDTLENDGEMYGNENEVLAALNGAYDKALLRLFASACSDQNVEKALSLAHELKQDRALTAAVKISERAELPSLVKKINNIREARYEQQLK

[2] = Multi-angle laser scattering; format: physicochemical, yeast (S. cerevisiae); conditions: size exclusion chromatography - MALS
Summary of the method: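 Recombinant His-tagged full-length yeast Ctf4, expressed in E. coli BL21(DE3)-CodonPlus (1 mM IPTG, 37°C, 2 h), purified by Ni-NTA, Mono Q ion exchange and Superdex 200 gel filtration. About 100 μg loaded onto an HPLC size-exclusion column equilibrated in 150 mM NaCl, 20 mM Tris pH 8.0, 1 mM DTT. Eluate read by 8-angle light scattering and refractive index detectors.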

[3] = Native mass spectrometry, oligomeric state; format: physicochemical, yeast (S. cerevisiae); conditions: nano-electrospray, 500 mM ammonium acetate
SEC-MALS = biological target: the molecule itself; test: SEC-MALS
[4] = biological target: T2, fluorescein-labelled yeast Sld5 peptide (1-19) (S. cerevisiae); test: fluorescence polarisation
T2 peptide: fluorescein-MDINIDDILAELDKETTAV

B1: GINSPsf1ΔC (Strep III-tagged, for electron microscopy) (complex)
chain 1: MGYYDIDDVLADGTEFPCKFQYDIPGLGYLENNPGRPITKNTKLSLPLWLARILAIVGGDEALVDEEPVPFVELLPPDMFSTKVMNAIKTDPVALDLHSINSHFFSLAIKWIMLFSEKELANVVSELLLQRAQELNHHASSLSIDLNADSTGKNSANTNIATSTFLLKLEEMEKEIYKKSHESYKDTKRWMFKK
chain 2: MYGDLGNKLVLEAKRTKQLYARSNQDVNLPMYHEDIIRNILKEVSNLRKNTEYLKEQQQLGMLDDKVAKCQYFVTLLCMERNKRCLLAYQRLRTDILDSMAWNNNGLDLMSSITFSQQDTNNLSHQEQEYLKEYCDLITDLKSGDLVDIDLSGSLVPPSDVFID
chain 3: MSLPAHLQQTFSPEEIQFIVENEPIKIFPRITTRQKIRGDDRGTGNHTRWQLITTDDKALNNMVAMRSTEVVLWIALLLKQQSKCSIVAPQWLTTKELDRKIQYEKTHPDRFSELPWNWLVLARILFNKAKDDFHDPIHELRGKIQDLREIRQIKVLKGLKYLNESHLQLDNLSLLEINELRPFITEIMDKLREIHTASLTAGTENDEEEFNI
chain 4: MDINIDDILAELDKETTAVDSTKITQGSSSTTHRDANTIVGSSLDLNDKTQIYVSPQQDFSDLMKSWKNERCSPELLPYPHQLMKRLLNRISMQSQLIENISMGFLDMQNASNANPPMPNESKLPLLCMETELERLKFVIRSYIRCRLSKIDKFSLYLRQLNEDENSLISLTDLLSKDEIKYHDTHSLIWLKLVNDSILKYMPEELQAINDTEGSVNMIDEPDWNKFVFIHVNGPPDGKWNEDPLLQENEFGKPCYTVTIPDLKEEVELTIGSIYVMRYEVIRDLLRDDKVALI
Question: For B1, which “Ctf4 - GINS interaction” value (Ctf4CTD) is on record?
Answer: dependent upon the unstructured tail at the N-terminus of the Sld5 subunit of GINS

Question: And the “stoichiometry N” value [1]?
Answer: 1 copies of GINS per Ctf4CTD trimer and 2 copies of GINS per Ctf4CTD trimer and 3 copies of GINS per Ctf4CTD trimer

B2: Ctf4CTD (yeast Ctf4 amino acids 471 to 927) (domain or fragment)
chain: TGKFRYMPFSPAGTPFGFTDRRYLTMNEVGYVSTVKNSEQYSITVSFFDVGRFREYHFEDLFGYDLCFLNEKGTLFGQSKTGQIQYRPHDSIHSNWTKIIPLQAGERITSVAATPVRVIVGTSLGYFRSFNQFGVPFAVEKTSPIVALTAQNYRVFSVHYSQFHGLSYSLSELGTSSKRYYKRECPLPMSLPNINSDMKKDANLDYYNFNPMGIKSLFFSSYGDPCIFGSDNTLLLLSKWRSPEESKWLPILDSNMEIWKMSGGKETTDIHVWPLALAYDTLNCILVKGKHIWPEFPLPLPSEMEIRMPVFVKSKLLEENKAILNKKNEIGADTEAEEGEEDKEIQIPVSMAAEEEYLRSKVLSELLTDTLENDGEMYGNENEVLAALNGAYDKALLRLFASACSDQNVEKALSLAHELKQDRALTAAVKISERAELPSLVKKINNIREARYEQQLK
Question: For B2, which “oligomeric state in solution (MALS)” value [2] is on record?
Answer: stable trimer in solution

Question: What about the “oligomeric state in solution (native mass spectrometry)” value [3] of the same molecule?
Answer: stable trimer in solution

Question: What about the “stoichiometry N” value (SEC-MALS) of the same molecule?
Answer: 3

Question: And the “fold tighter association than the Pol1 motif” value [4]?
Answer: ~5 fold
